Laboratory results as given in ChEMBL document CHEMBL1156177, “Conjugates of plumbagin and phenyl-2-amino-1-thioglucoside inhibit MshB, a deacetylase involved in the biosynthesis of mycothiol” (Bioorg Med Chem, 2010).

T1: 1D-myo-inositol 2-acetamido-2-deoxy-alpha-D-glucopyranoside deacetylase (Mycobacterium tuberculosis) (UniProt P9WJN3)
T1 sequence (whole entry): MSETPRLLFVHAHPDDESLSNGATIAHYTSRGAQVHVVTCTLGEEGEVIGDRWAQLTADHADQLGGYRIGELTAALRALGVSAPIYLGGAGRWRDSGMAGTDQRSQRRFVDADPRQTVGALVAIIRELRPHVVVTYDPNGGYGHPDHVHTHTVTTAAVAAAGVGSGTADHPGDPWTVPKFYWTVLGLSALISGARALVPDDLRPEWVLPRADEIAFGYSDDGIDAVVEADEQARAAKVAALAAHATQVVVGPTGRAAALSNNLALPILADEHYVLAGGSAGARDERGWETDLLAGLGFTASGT

T2: 1D-myo-inositol 2-acetamido-2-deoxy-alpha-D-glucopyranoside deacetylase (Mycobacterium tuberculosis, UniProt P9WJN3)
T2 sequence (P9WJN3 whole entry): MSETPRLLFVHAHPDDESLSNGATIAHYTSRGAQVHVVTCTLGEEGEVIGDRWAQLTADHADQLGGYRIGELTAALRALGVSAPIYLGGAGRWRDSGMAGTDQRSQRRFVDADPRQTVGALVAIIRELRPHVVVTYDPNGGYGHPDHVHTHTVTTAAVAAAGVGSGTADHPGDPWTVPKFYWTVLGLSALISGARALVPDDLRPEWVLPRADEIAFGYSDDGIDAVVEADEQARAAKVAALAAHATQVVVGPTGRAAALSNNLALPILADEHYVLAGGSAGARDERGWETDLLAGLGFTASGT


Assays:
[1] = test system: Mycolicibacterium smegmatis; assay: Inhibition of Mycobacterium smegmatis Mca at 250 uM after 10 mins by HPLC analysis
Method in brief: (§1)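 Native Mca purified from M. smegmatis by (NH4)2SO4 cut (15–50%), DEAE, hydroxyapatite and size-exclusion HPLC. 8.0 nmol of the bimane substrate MSmB and 8.0 nmol inhibitor (250 µM each) in Na-Hepes pH 7.5 with NaCl, 40 µl final volume, run 10 min at 37 °C. Stopped with acetonitrile/TFA and 60 °C for 10 min. Product read by C-18 HPLC with fluorescence detection (ex 396/em 482 nm).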

[2] = molecular target: T1, 1D-myo-inositol 2-acetamido-2-deoxy-alpha-D-glucopyranoside deacetylase (Mycobacterium tuberculosis); assay: Inhibition of Mycobacterium tuberculosis MshB expressed in Escherichia coli BL21 at 500 uM after 10 mins by HPLC analysis
Method in brief: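 Recombinant MshB (E. coli BL21(DE3) pLysS, purified) assayed with GlcNAc-Ins and inhibitor, each at 500 μM, in 40 μl with 1.0 μmol Na-Hepes pH 7.5, 1.0 μmol NaCl, 3.26 μg MshB; 10 min at 37 °C; stopped with acetonitrile/TFA, 60 °C 10 min; GlcN-Ins measured by C-18 hplc as AccQ-Fluor derivative; percent inhibition.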

[3] = molecular target: T2, 1D-myo-inositol 2-acetamido-2-deoxy-alpha-D-glucopyranoside deacetylase; assay: Inhibition of Mycobacterium tuberculosis MshB expressed in Escherichia coli BL21 after 10 mins by HPLC analysis
[4] = test system: Mycolicibacterium smegmatis; assay: Activity at Mycobacterium smegmatis Mca by HPLC analysis; method in brief: as §1
[5] = molecular target: T1, 1D-myo-inositol 2-acetamido-2-deoxy-alpha-D-glucopyranoside deacetylase (Mycobacterium tuberculosis); assay: Activity at Mycobacterium tuberculosis MshB expressed in Escherichia coli BL21 at 250 uM assessed per mg of protein by HPLC analysis
Method in brief: (§2)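 Recombinant MshB from E. coli BL21(DE3) pLysS (IPTG 0.4 mM, 18 °C) purified by DEAE, Zn-IMAC and gel filtration. Substrates (GlcNAc glycosides, 250 μM for single-point comparison) incubated with 8.15 μg MshB, 1 μmol NaCl, 1 μmol Hepes pH 7.5 in 40 μl, 10 min, 37 °C; product quantified by C-18 hplc (UV for phenyl aglycons, dansylated for cyclohexyl) against complete-cleavage calibration curves.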

[6] = molecular target: T1, 1D-myo-inositol 2-acetamido-2-deoxy-alpha-D-glucopyranoside deacetylase (Mycobacterium tuberculosis); assay: Ratio of Kcat to Km for Mycobacterium tuberculosis MshB
Method in brief: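 GlcNAc-Ins varied 50–2000 μM with 3.26 μg purified recombinant MshB, 1.0 μmol Na-Hepes pH 7.5, 1.0 μmol NaCl in 40 μl, 10 min at 37 °C; GlcN-Ins quantified by hplc as AccQ-Fluor derivative.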

[7] = substrate: CC(=O)N[C@@H]1[C@@H](O)[C@H](O)[C@@H](CO)O[C@@H]1Sc1ccccc1; assay: (§3) Activity at Mycobacterium tuberculosis MshB expressed in Escherichia coli BL21 by HPLC analysis; method in brief: as §2
[8] = substrate: CC(=O)N[C@H]1[C@@H](O[C@@H]2[C@H](O)[C@H](O)[C@@H](O)[C@H](O)[C@H]2O)O[C@H](CO)[C@@H](O)[C@@H]1O; assay: as §3; method in brief: as §2
[9] = substrate: CC(=O)N[C@@H]1[C@@H](O)[C@H](O)[C@@H](CO)O[C@@H]1Sc1ccccc1; assay: (§4) Activity at Mycobacterium tuberculosis MshB expressed in Escherichia coli BL21 assessed per mg of protein by HPLC analysis; method in brief: as §2
[10] = substrate: CC(=O)N[C@H]1[C@@H](O[C@@H]2[C@H](O)[C@H](O)[C@@H](O)[C@H](O)[C@H]2O)O[C@H](CO)[C@@H](O)[C@@H]1O; assay: as §4; method in brief: as §2

Molecule	inhibition [1] [%]	inhibition [2] [%]	other results
CC1=C(CCCCCC(=O)N[C@@H]2[C@@H](O)[C@H](O)[C@@H](CO)O[C@@H]2Sc2ccccc2)C(=O)c2c(O)cccc2C1=O	44.5	94.8	Ki [3]: 16.8 µM
CC1=C(CCCC(=O)N[C@@H]2[C@@H](O)[C@H](O)[C@@H](CO)O[C@@H]2Sc2ccccc2)C(=O)c2c(O)cccc2C1=O	37.8	81.6	–
N[C@@H]1[C@@H](O)[C@H](O)[C@@H](CO)O[C@@H]1SC1CCCCC1	0	16.4	–
O=C(CCl)N[C@@H]1[C@@H](O)[C@H](O)[C@@H](CO)O[C@@H]1SC1CCCCC1	0	14.9	–
O=C(Nc1ccccc1)N[C@@H]1[C@@H](O)[C@H](O)[C@@H](CO)O[C@@H]1SC1CCCCC1	15	17	–
CO[C@H]1OCC(S[C@H]2O[C@H](CO)[C@@H](O)[C@H](O)[C@H]2NC(C)=O)C[C@H]1O (stereo partly drawn)	27	0	–
CC(=O)N[C@@H]1[C@@H](O)[C@H](O)[C@@H](CO)O[C@@H]1Sc1ccc([N+](=O)[O-])cc1[N+](=O)[O-]	0	29.4	–
CC(=O)N[C@@H](CSSc1ccc2cc(O)ccc2c1)C(=O)NC1[C@@H](OC2[C@H](O)[C@H](O)C(O)[C@@H](O)[C@H]2O)O[C@H](CO)[C@@H](O)[C@@H]1O (stereo partly drawn)	–	–	Km [4]: 328 µM
CC1=C(CCCCC(=O)N[C@@H]2[C@@H](O)[C@H](O)[C@@H](CO)O[C@@H]2Sc2ccccc2)C(=O)c2c(O)cccc2C1=O	23.2	81.4	Ki [3]: 94 µM
C=CC[C@H]1[C@@H](OC2CCCCC2)O[C@H](CO)[C@@H](O)[C@@H]1O	73.8	0	–
CCC[C@H]1[C@@H](OC2CCCCC2)O[C@H](CO)[C@@H](O)[C@@H]1O	22	0	–
C=CC[C@H]1[C@H](OC2CCCCC2)O[C@H](CO)[C@@H](O)[C@@H]1O	9.3	0	–
CS(=O)(=O)N[C@@H]1[C@@H](O)[C@H](O)[C@@H](CO)O[C@@H]1SC1CCCCC1	0	0	–
OC[C@H]1O[C@H](OC2CCCCC2)[C@@H]2CC(O)CO[C@H]2[C@@H]1O (stereo partly drawn)	35	6.6	–
CC1=C(CCC(=O)N[C@@H]2[C@@H](O)[C@H](O)[C@@H](CO)O[C@@H]2Sc2ccccc2)C(=O)c2c(O)cccc2C1=O	28.8	57.4	Ki [3]: 167 µM
CC(=O)N[C@H]1[C@@H](OC2CCCCC2)O[C@H](CO)[C@@H](O)[C@@H]1O	–	–	Activity [5]: 6.07 nmol/min/mg
OC[C@H]1O[C@H](OC2CCCCC2)[C@H](CC2CO2)[C@@H](O)[C@@H]1O (stereo partly drawn)	19.4	19.7	–
CC(=O)N[C@H]1[C@@H](O[C@@H]2[C@H](O)[C@H](O)[C@@H](O)[C@H](O)[C@H]2O)O[C@H](CO)[C@@H](O)[C@@H]1O	–	–	Ratio [6]: 690 M⁻¹ s⁻¹; Activity [5]: 106 nmol/min/mg
CC(=O)N[C@@H]1[C@@H](O)[C@H](O)[C@@H](CO)O[C@@H]1SC1CCCCC1	–	–	Activity [5]: 6.11 nmol/min/mg
CC(=O)N[C@@H]1[C@@H](O)[C@H](O)[C@@H](CO)O[C@H]1SCc1ccccc1	0	13.3	–
N[C@@H]1[C@@H](O)[C@H](O)[C@@H](CO)O[C@@H]1Sc1ccccc1	17	6.1	–
CC(=O)N[C@@H]1[C@@H](O)[C@H](O)[C@@H](CO)O[C@H]1Sc1ccccc1	0	15.1	–
CC(O)C[C@H]1[C@@H](OC2CCCCC2)O[C@H](CO)[C@@H](O)[C@@H]1O (stereo partly drawn)	20.5	11.4	–
CC(=O)N[C@@H]1[C@@H](O)[C@H](O)[C@@H](CO)O[C@@H]1Sc1ccccc1	–	–	Ratio [6]: 69.4 M⁻¹ s⁻¹; Activity [5]: 27 nmol/min/mg
CC(=O)C[C@H]1[C@@H](OC2CCCCC2)O[C@H](CO)[C@@H](O)[C@@H]1O	17.2	6.7	–
CC(=N)N[C@@H]1[C@@H](O)[C@H](O)[C@@H](CO)O[C@@H]1SC1CCCCC1	6.8	0	–
1D-myo-inositol 2-acetamido-2-deoxy-alpha-D-glucopyranoside deacetylase (Mycobacterium tuberculosis), P9WJN3 (protein) MSETPRLLFVHAHPDDESLSNGATIAHYTSRGAQVHVVTCTLGEEGEVIGDRWAQLTADHADQLGGYRIGELTAALRALGVSAPIYLGGAGRWRDSGMAGTDQRSQRRFVDADPRQTVGALVAIIRELRPHVVVTYDPNGGYGHPDHVHTHTVTTAAVAAAGVGSGTADHPGDPWTVPKFYWTVLGLSALISGARALVPDDLRPEWVLPRADEIAFGYSDDGIDAVVEADEQARAAKVAALAAHATQVVVGPTGRAAALSNNLALPILADEHYVLAGGSAGARDERGWETDLLAGLGFTASGT	–	–	Km [7]: 1700 µM; kcat [7]: 0.12 s⁻¹; Km [8]: 348 µM; kcat [8]: 0.24 s⁻¹; Vmax [9]: 214 nmol/min/mg; Vmax [10]: 437 nmol/min/mg
